Measured values as given in ChEMBL document CHEMBL1828568, “Novel imaging agents for β-amyloid plaque based on the N-benzoylindole core” (Bioorg Med Chem Lett, 2011).
The source made the active and inactive calls. The calls are words filed in the database; no cut-off is given here.

Legend:
[1] = species: Mus musculus; assay: Binding affinity to beta-amyloid plaque in APP/PS1 transgenic mouse C57 brain after 20 mins by fluorescent staining with thioflavin-S; format: tissue-based; details: tested as the 125I-labelled form
[2] = Displacement of [125I]TZDM from amyloid beta (1 to 40) aggregates after 2 hrs by gamma counting
In short: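 Competition binding against [125I]TZDM as radiolabeled standard, using Aβ1–40 aggregates; run in triplicate, results as mean ± SD.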

[3] = species: Mus musculus; assay: Binding affinity to beta-amyloid plaque in APP/PS1 transgenic mouse C57 brain after 20 mins by autoradiography; format: tissue-based; details: tested as the 125I-labelled form
In short: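 In vitro autoradiography of brain sections from AD model mice (C57, APP/PS1), labeled with the 125I-iodinated tracer.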

Activity [1] | Ki [2] [nM] | Activity [3] | SMILES
Active | 8.4 | Active | O=C(/C=C/c1ccccc1)n1ccc2cc(I)ccc21
 | 25.4 |  | COc1ccc(/C=C/C(=O)n2ccc3cc(Br)ccc32)cc1
 | 18.9 |  | O=C(/C=C/c1ccccc1)n1ccc2cc(Br)ccc21
 | 32.4 |  | COc1ccc(/C=C/C(=O)n2ccc3cc(F)ccc32)cc1
 | 32.7 |  | O=C(/C=C/c1ccccc1)n1ccc2cc(F)ccc21
